Measurements from ChEMBL document CHEMBL3102810, “Alkylamino derivatives of pyrazinamide: synthesis and antimycobacterial evaluation” (Bioorg Med Chem Lett, 2014).
Converted amounts (≈) assume the structure as drawn. The source made the active and inactive calls. The rule behind the calls is not given here.

Columns and labels:
Klebsiella pneumoniae [1] = test: Antibacterial activity against Klebsiella pneumoniae D 11750/08 after 24 to 48 hrs by microdilution broth method; format: functional, organism-based
In short: (§1)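 Antibacterial screen with compound concentrations up to a highest level of 500 µM. Results expressed as MIC in µM.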

Candida tropicalis = test: Antifungal activity against Candida tropicalis 156 after 72 to 120 hrs by microdilution broth method; format: functional, organism-based
Mycobacterium avium [2] = test: Antimycobacterial activity against pyrazinamide-resistant Mycobacterium avium CNCTC My 80/72 after 5 days by microplate alamar blue assay; format: functional; conditions: CNCTC My 80/72, 120 h
In short: (§2)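 Microplate alamar blue assay run at pH 5.6, using conditions optimized for pyrazinamide. Strains came from the Czech National Collection of Type Cultures. MIC was read in µg/mL and converted to µM using molecular weight.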

Klebsiella pneumoniae [3] = test: Antibacterial activity against ESBL positive Klebsiella pneumoniae J 14368/08 after 24 to 48 hrs by microdilution broth method; format: functional, organism-based; in short: as §1
[4] = test system: Trichophyton mentagrophytes; test: Antifungal activity against Trichophyton mentagrophytes 445 after 72 to 120 hrs by microdilution broth method; format: functional, organism-based
[5] = test system: Trichophyton mentagrophytes; test: Antifungal activity against Trichophyton mentagrophytes after 72 to 120 hrs by microdilution broth method; format: functional, organism-based
[6] = test system: Staphylococcus epidermidis; test: Antibacterial activity against Staphylococcus epidermidis H 6966/08 up to 500 uM after 24 to 48 hrs by microdilution broth method; format: functional, organism-based; in short: as §1
[7] = test system: Mycobacterium tuberculosis; test: Antimycobacterial activity against Mycobacterium tuberculosis H37Rv CNCTC My 331/88 after 5 days by microplate alamar blue assay; format: functional; conditions: H37Rv CNCTC My 331/88, 120 h; in short: as §2
[8] = Lipophilicity, log K of the compound by HPLC analysis; format: physicochemical
Lichtheimia corymbifera = test: Antifungal activity against Absidia corymbifera 272 after 72 to 120 hrs by microdilution broth method; format: functional, organism-based
Mycobacterium kansasii = test: Antimycobacterial activity against pyrazinamide-resistant Mycobacterium kansasii CNCTC My 235/80 after 5 days by microplate alamar blue assay; format: functional; conditions: CNCTC My 235/80, 120 h; in short: as §2
Enterococcus sp. = test: Antibacterial activity against Enterococcus sp. J 14365/08 after 24 to 48 hrs by microdilution broth method; format: functional, organism-based; in short: as §1
Aspergillus fumigatus = test: Antifungal activity against Aspergillus fumigatus 231 after 72 to 120 hrs by microdilution broth method; format: functional, organism-based
Pichia kudriavzevii = test: Antifungal activity against Candida krusei E28 after 72 to 120 hrs by microdilution broth method; format: functional, organism-based
Staphylococcus aureus = test: Antibacterial activity against Staphylococcus aureus CCM 4516/08 after 24 to 48 hrs by microdilution broth method; format: functional, organism-based; in short: as §1
[9] = test system: Staphylococcus epidermidis; test: Antibacterial activity against Staphylococcus epidermidis H 6966/08 after 48 hrs by microdilution broth method; format: functional; in short: as §1
Escherichia coli = test: Antibacterial activity against Escherichia coli CCM 4517 after 24 to 48 hrs by microdilution broth method; format: functional, organism-based; in short: as §1
Candida albicans = test: Antifungal activity against Candida albicans ATCC 44859 after 72 to 120 hrs by microdilution broth method; format: functional, organism-based
Pseudomonas aeruginosa = test: Antibacterial activity against Pseudomonas aeruginosa CCM 1961 after 24 to 48 hrs by microdilution broth method; format: functional, organism-based; in short: as §1
Trichosporon asahii = test: Antifungal activity against Trichosporon asahii 1188 after 72 to 120 hrs by microdilution broth method; format: functional, organism-based
[10] = test system: Staphylococcus epidermidis; test: Antibacterial activity against methicillin-resistant Staphylococcus epidermidis H 5996/08 after 24 to 48 hrs by microdilution broth method; format: functional, organism-based
Mycobacterium avium [11] = test: Antimycobacterial activity against pyrazinamide-resistant Mycobacterium avium CNCTC My 152/73 after 5 days by microplate alamar blue assay; format: functional; conditions: CNCTC My 152/73, 120 h; in short: as §2
Nakaseomyces glabratus = test: Antifungal activity against Candida glabrata 20/I after 72 to 120 hrs by microdilution broth method; format: functional, organism-based

Structure (SMILES) | Activity (Klebsiella pneumoniae [1]) | Activity (Candida tropicalis) | MIC (Mycobacterium avium [2]) | Activity (Klebsiella pneumoniae [3]) | Activity [4] | Activity [5] | Activity [6] | MIC [7] | log K [8] | Activity (Lichtheimia corymbifera) | MIC (Mycobacterium kansasii) | Activity (Enterococcus sp.) | Activity (Aspergillus fumigatus) | Activity (Pichia kudriavzevii) | Activity (Staphylococcus aureus) | Activity [9] | Activity (Escherichia coli) | Activity (Candida albicans) | Activity (Pseudomonas aeruginosa) | Activity (Trichosporon asahii) | other results
CCCCCCNc1cnc(C(N)=O)cn1 | inactive | inactive | > 100 µg/mL | inactive | inactive | inactive | inactive | 225 µM | 0.2389 | inactive | 100 µg/mL | inactive | inactive | inactive | inactive | inactive | inactive | inactive | inactive | inactive | Activity [10]: inactive; MIC (Mycobacterium avium [11]): > 100 µg/mL; Activity (Nakaseomyces glabratus): inactive
NC(=O)c1cncc(NCCCc2ccccc2)n1 | inactive | inactive | > 100 µg/mL | inactive | inactive | inactive | inactive | > 100 µg/mL | 0.0741 | inactive | > 100 µg/mL | inactive | inactive | inactive | inactive | inactive | inactive | inactive | inactive | inactive | Activity [10]: inactive; MIC (Mycobacterium avium [11]): > 100 µg/mL; Activity (Nakaseomyces glabratus): inactive
NC(=O)c1cnc(NCCCc2ccccc2)cn1 | inactive | inactive | > 100 µg/mL | inactive | inactive | inactive | inactive | 98 µM | 0.1408 | inactive | 100 µg/mL | inactive | inactive | inactive | inactive | inactive | inactive | inactive | inactive | inactive | Activity [10]: inactive; MIC (Mycobacterium avium [11]): > 100 µg/mL; Activity (Nakaseomyces glabratus): inactive
CCNc1cncc(C(N)=O)n1 | inactive | inactive | > 100 µg/mL | inactive | inactive | inactive | inactive | > 100 µg/mL | -0.6318 | inactive | > 100 µg/mL | inactive | inactive | inactive | inactive | inactive | inactive | inactive | inactive | inactive | Activity [10]: inactive; MIC (Mycobacterium avium [11]): > 100 µg/mL; Activity (Nakaseomyces glabratus): inactive
CNc1cncc(C(N)=O)n1 | inactive | inactive | – | inactive | inactive | inactive | inactive | – | – | inactive | – | inactive | inactive | inactive | inactive | inactive | inactive | inactive | inactive | inactive | Activity [10]: inactive; Activity (Nakaseomyces glabratus): inactive
NNC(=O)c1ccncc1 [ISONIAZID] | – | – | 12.5 µg/mL (≈ 91.1 µM) | – | – | – | – | 3 µM | -0.7432 | – | 11 µM | – | – | – | – | – | – | – | – | – | MIC (Mycobacterium avium [11]): 6.25 µg/mL (≈ 45.6 µM)
